Here are results for 1 compound from ChEMBL document CHEMBL4813946, “Discovery of novel 4-azaaryl-N-phenylpyrimidin-2-amine derivatives as potent and selective FLT3 inhibitors for acute myeloid leukaemia with FLT3 mutations” (Eur J Med Chem, 2021).

Assay [1] deals with Receptor-type tyrosine-protein kinase FLT3 (Homo sapiens) (UniProt P36888). The assay is described as follows: Inhibition of FLT3-mediated signalling pathway in human U-937 cells assessed as inhibition of eIF4E phosphorylation upto 20 x GI50 concentration incubated for 6 hrs by western blot analysis. The class given is cell-based. The method, boiled down: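 Cells lysed in phosphate lysis buffer with protease inhibitors and protein quantified. Western blots probed phospho and total STAT5, AKT, ERK, S6RP and eIF4E, plus full-length and cleaved PARP and caspase-3, with β-actin as loading control. At least two independent experiments.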
Receptor-type tyrosine-protein kinase FLT3 (Homo sapiens), sequence (P36888 whole entry): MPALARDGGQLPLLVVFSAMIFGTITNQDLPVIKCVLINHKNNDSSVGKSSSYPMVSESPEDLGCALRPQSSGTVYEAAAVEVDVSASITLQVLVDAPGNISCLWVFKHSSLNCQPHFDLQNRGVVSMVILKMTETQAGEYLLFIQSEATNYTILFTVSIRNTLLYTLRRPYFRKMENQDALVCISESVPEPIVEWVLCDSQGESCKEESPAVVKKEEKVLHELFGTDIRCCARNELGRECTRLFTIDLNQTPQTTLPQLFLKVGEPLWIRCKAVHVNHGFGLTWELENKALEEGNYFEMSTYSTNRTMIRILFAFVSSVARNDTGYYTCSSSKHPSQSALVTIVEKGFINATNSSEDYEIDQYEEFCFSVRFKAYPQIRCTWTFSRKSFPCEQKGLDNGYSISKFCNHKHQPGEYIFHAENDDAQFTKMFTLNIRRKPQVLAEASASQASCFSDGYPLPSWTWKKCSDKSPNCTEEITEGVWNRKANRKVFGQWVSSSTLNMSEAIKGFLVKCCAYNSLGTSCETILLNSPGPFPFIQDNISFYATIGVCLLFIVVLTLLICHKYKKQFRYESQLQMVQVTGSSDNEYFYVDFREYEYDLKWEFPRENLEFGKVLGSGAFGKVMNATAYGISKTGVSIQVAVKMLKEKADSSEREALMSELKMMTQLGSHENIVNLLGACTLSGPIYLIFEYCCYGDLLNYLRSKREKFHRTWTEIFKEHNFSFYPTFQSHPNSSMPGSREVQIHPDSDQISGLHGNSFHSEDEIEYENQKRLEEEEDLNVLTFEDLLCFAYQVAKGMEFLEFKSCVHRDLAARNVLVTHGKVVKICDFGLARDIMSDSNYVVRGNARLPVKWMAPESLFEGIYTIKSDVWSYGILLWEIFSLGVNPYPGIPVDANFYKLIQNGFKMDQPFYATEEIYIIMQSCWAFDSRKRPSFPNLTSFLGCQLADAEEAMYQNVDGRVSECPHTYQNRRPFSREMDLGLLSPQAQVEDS
In general terms: A western blot detects proteins with antibodies after separation by electrophoresis.

Assay [2] concerns U-937. The assay is described as follows: Induction of apoptosis in human U937 cells assessed as late apoptotic cells at 10 x GI50 concentration incubated for 48 hrs by annexin V-FITC staining based flow cytometry (reference value: 9.82 %). Format: functional. A general note: A flow cytometer gives signals particle by particle.
A short description of assay [3]: Inhibition of FLT3 ITD-NPOS mutant (unknown origin) incubated for 120 mins by ADP-glo based luminescence assay. Set-up: species or system Homo sapiens.
The subject of assay [4] is MV4-11. The assay can be described thus: Induction of apoptosis in human MV4-11 cells assessed as necrotic cells at 10 x GI50 concentration incubated for 24 hrs by annexin V-FITC and propidium iodide staining based flow cytometry (reference value: 0.75 %). Format: functional.
Assay [5] deals with U-937. The assay is described as follows: Induction of apoptosis in human U937 cells assessed as necrotic cells at 1 x GI50 concentration incubated for 24 hrs by annexin V-FITC and propidium iodide staining based flow cytometry (reference value: 1.10 %). The class given is functional.
The test system of assay [6] is U-937. The assay is described as follows: Induction of apoptosis in human U937 cells assessed as late apoptotic cells at 1 x GI50 concentration incubated for 24 hrs by annexin V-FITC and propidium iodide staining based flow cytometry (reference value: 10.30 %). The class given is functional.
Assay [7] has as its system MV4-11. The assay can be described thus: Induction of apoptosis in human MV4-11 cells assessed as late apoptotic cells at 20 x GI50 concentration incubated for 48 hrs by annexin V-FITC and propidium iodide staining based flow cytometry (reference value: […] %). The class given is functional.
Assay [8] has as its system MV4-11. The assay can be described thus: Induction of apoptosis in human MV4-11 cells assessed as late apoptotic cells at 10 x GI50 concentration incubated for 48 hrs by annexin V-FITC and propidium iodide staining based flow cytometry (reference value: 6.59 %). The class given is functional.
Assay [9] concerns MV4-11. The assay can be described thus: Induction of apoptosis in human MV4-11 cells assessed as viable cells at 1 x GI50 concentration incubated for 48 hrs by annexin V-FITC and propidium iodide staining based flow cytometry (reference value: 91.87 %). Format: functional.
Assay [10] has as its system U-937. The assay is described as follows: Induction of apoptosis in human U937 cells assessed as necrotic cells at 10 x GI50 concentration incubated for 24 hrs by annexin V-FITC and propidium iodide staining based flow cytometry (reference value: 1.10 %). The class given is functional.
For assay [11], the target named is CDK7/Cyclin H/MNAT1 (Homo sapiens, UniProt P50613). The assay can be described thus: Inhibition of CDK7/cyclin H/MAT1 (unknown origin) using HYSPTSPSYSPTSPSYSPTSPSKKKK-O substrate incubated for 120 mins measured after 40 mins incubation under dark by ADP-glo based luminescence assay. Format: protein-complex assay. The method, boiled down:
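In-house ADP-Glo assay with 2 mM DMSO stocks. Kinases were CDK1/cyclin B at 1 nM, CDK2/cyclin E1 at 10 nM and CDK7/cyclin H/MAT1 at 40 nM. Substrate was histone 1 for CDK1 and CDK2, and a RNA pol II CTD peptide for CDK7. Compound at 8–10 concentrations, 1:3 serial, final DMSO 0.5%. Reactions ran 60–120 min at room temperature, then ADP-Glo reagent 40 min in the dark, then detection reagent 40 min, read by luminescence. Ki was derived from IC50 by Cheng-Prusoff.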

The subject of assay [12] is MV4-11. The assay is described as follows: Induction of apoptosis in human MV4-11 cells assessed as early apoptotic cells at 20 x GI50 concentration incubated for 24 hrs by annexin V-FITC and propidium iodide staining based flow cytometry (reference value: 2.12 %). The class given is functional.
The subject of assay [13] is MV4-11. The assay is described as follows: Induction of apoptosis in human MV4-11 cells assessed as necrotic cells at 5 x GI50 concentration incubated for 24 hrs by annexin V-FITC and propidium iodide staining based flow cytometry (reference value: 0.75 %). Format: functional.
Assay [14] concerns MV4-11. The assay can be described thus: Induction of apoptosis in human MV4-11 cells assessed as late apoptotic cells at 1 x GI50 concentration incubated for 24 hrs by annexin V-FITC and propidium iodide staining based flow cytometry (reference value: 12.45 %). Format: functional.
The test system of assay [15] is MV4-11. The assay can be described thus: Induction of apoptosis in human MV4-11 cells assessed as viable cells at 5 x GI50 concentration incubated for 24 hrs by annexin V-FITC and propidium iodide staining based flow cytometry (reference value: 84.68 %). Format: functional.
For assay [16], the target named is Receptor-type tyrosine-protein kinase FLT3 (Homo sapiens, UniProt P36888, R595-E596INSEY). The assay can be described thus: Inhibition of FLT3 R595_E596insEY mutant (unknown origin) incubated for 120 mins by ADP-glo based luminescence assay. A general note: In ADP-Glo the light output rises with the ADP produced.
Receptor-type tyrosine-protein kinase FLT3, sequence (P36888 whole entry, looked up, stated change not applied): as the sequence (P36888 whole entry) above
For assay [17], the system named is U-937. The assay can be described thus: Induction of apoptosis in human U937 cells assessed as necrotic cells at 20 x GI50 concentration incubated for 48 hrs by annexin V-FITC staining based flow cytometry (reference value: 1.16 %). The class given is functional.
Assay [18] concerns MV4-11. The assay can be described thus: Induction of apoptosis in human MV4-11 cells assessed as late apoptotic cells at 5 x GI50 concentration incubated for 48 hrs by annexin V-FITC and propidium iodide staining based flow cytometry (reference value: 6.59 %). The class given is functional.
Assay [19] deals with U-937. The assay can be described thus: Induction of apoptosis in human U937 cells assessed as late apoptotic cells at 10 x GI50 concentration incubated for 24 hrs by annexin V-FITC and propidium iodide staining based flow cytometry (reference value: 10.30 %). The class given is functional.
Assay [20] deals with Jurkat. The assay is described as follows: Antiproliferative activity against human Jurkat cells harboring FLT3 knockout gene assessed as reduction in cell viability after 72 hrs by resazurin assay. Format: functional. The method, boiled down: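 Cells seeded and pre-incubated 24 h at 37 °C, 5% CO2, then given a five-fold dilution series of compound (from 10 mM DMSO stock) in medium, in triplicate. Resazurin added after 72 h exposure, 4 h in dark at 37 °C. Fluorescence read at 570/585 nm, normalised to DMSO vehicle. GI50 by non-linear regression; mean ± SD of at least two replicates.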

SMILES strings stand for the structures. Activity calls are given as the source filed them. No cut-off for these calls is given here.

CDK7/Cyclin H/MNAT1, sequence (P51946 whole entry): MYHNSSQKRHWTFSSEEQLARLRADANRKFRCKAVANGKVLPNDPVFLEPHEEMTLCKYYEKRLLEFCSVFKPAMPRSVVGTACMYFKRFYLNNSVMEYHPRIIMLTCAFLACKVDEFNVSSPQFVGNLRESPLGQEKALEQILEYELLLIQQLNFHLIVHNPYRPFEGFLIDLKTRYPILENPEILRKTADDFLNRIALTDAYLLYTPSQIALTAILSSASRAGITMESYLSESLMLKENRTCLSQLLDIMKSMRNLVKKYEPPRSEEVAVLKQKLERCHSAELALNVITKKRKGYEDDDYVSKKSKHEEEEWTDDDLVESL
CDK7/Cyclin H/MNAT1, sequence (P50613 whole entry): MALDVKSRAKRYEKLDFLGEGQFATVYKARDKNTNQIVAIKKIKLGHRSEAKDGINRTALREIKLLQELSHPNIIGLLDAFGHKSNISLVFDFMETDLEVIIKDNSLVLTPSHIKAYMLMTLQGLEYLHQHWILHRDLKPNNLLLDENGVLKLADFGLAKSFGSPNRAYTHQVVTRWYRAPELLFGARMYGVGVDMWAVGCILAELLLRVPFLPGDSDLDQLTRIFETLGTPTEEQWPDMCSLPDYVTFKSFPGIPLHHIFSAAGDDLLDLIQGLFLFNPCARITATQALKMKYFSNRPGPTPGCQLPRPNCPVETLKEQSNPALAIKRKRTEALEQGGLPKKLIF
CDK7/Cyclin H/MNAT1, sequence (P51948 whole entry, further chain): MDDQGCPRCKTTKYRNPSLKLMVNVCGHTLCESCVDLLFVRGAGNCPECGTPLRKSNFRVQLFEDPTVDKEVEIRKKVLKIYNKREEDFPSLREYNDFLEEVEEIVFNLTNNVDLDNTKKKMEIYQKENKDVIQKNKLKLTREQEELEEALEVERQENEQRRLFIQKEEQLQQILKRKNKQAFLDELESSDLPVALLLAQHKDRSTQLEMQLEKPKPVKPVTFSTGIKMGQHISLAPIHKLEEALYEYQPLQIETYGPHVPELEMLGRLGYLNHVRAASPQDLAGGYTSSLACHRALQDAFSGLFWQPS

For `CC(=O)N1CCN(c2ccc(Nc3nccc(-c4cn(C)c5ncccc45)n3)cc2)CC1`, the inhibition result in [1] is “Active”. Moreover, the Activity in assay [2] came out at 12.02%; in assay [4], 2.13%; in assay [5], 1.42%; in assay [6], 7.98%; in assay [7], 1.56%; in assay [8], 23.5%. The Activity in [9] is recorded as 89.25%; in assay [10], 1.4%; in assay [12] it was 3.51%; in assay [13], 1.86%; in assay [14], 14.35%; in [15], 79.81%. The Activity in [17] was 1.73%; in [18], 9.25%; in [19], 10.31%. For the same compound, the Ki – broadly, a dissociation constant, usually derived from enzyme kinetics or from competition with a known ligand – was 262 nM in assay [3], more than 5 µM in assay [11] and 77 nM in assay [16]. The GI50 (as a rule, the concentration at which growth is held to half of that of the control) in [20] was more than 10 µM.
